Measurements pooled from the literature.
Values after ≈ are worked out from the molar mass of the structure shown.

SMILES	target or system	test	test system	conditions	endpoint	value
CN(C[C@H](O)[C@@H](O)[C@H](O)[C@H](O)CO)C(=O)N[C@]12CCC(C)(C)C[C@H]1C1=CC[C@@H]3[C@@]4(C)CC[C@@H]5OC(C)(C)OC[C@@]5(C)[C@@H]4CC[C@@]3(C)[C@]1(C)CC2	Leishmania mexicana	parasite growth, resazurin	–	50 µM, amastigote	inhibition	99%
c1ccc(-c2n(Cc3ccc4ccccc4c3)cc[n+]2Cc2ccc3ccccc3c2)cc1	HOP-92	cell growth or viability, SRB	–	–	TGI	2280 nM
C[C@H](O)[C@H](O)[C@@H](O)[C@@H](O)[C@@H]1OC[C@@]2(C)[C@@H]3CC[C@]4(C)[C@H](CC=C5[C@@H]6CC(C)(C)CC[C@]6(C(=O)O)CC[C@]54C)[C@@]3(C)CC[C@@H]2O1	Leishmania mexicana	parasite growth, resazurin	–	50 µM, amastigote	inhibition	100%
O=c1ccc2cc3ccoc3cc2o1	–	tubulin polymerisation, inhibitor	–	10 µM	inhibition	30.1%
CC(=O)N1CCN(C(=O)N[C@]23CCC(C)(C)C[C@H]2C2=CC[C@@H]4[C@@]5(C)CC[C@@H]6OC(C)(C)OC[C@@]6(C)[C@@H]5CC[C@@]4(C)[C@]2(C)CC3)CC1	Leishmania mexicana	parasite growth, resazurin	–	50 µM, amastigote	inhibition	100%
O=C1NC(=S)S/C1=C\c1c2ccccc2c(-c2ccc(N(c3ccccc3)c3ccccc3)cc2)c2ccccc12	Staphylococcus epidermidis	microbial growth, broth dilution	ATCC12228	–	MIC	> 1000 µg/mL
CC[C@H](CC[C@@H](C)[C@H]1CC[C@H]2[C@@H]3CC=C4C[C@@H](O[C@@H]5O[C@H](CO)[C@@H](O)[C@H](O)[C@H]5O)CC[C@]4(C)[C@H]3CC[C@]12C)C(C)C	–	tubulin polymerisation, inhibitor	–	10 µM	inhibition	14.4%
O=C(O)CN1C(=O)/C(=C/c2ccc(-c3ccc(N(c4ccccc4)c4ccccc4)cc3)cc2)SC1=S	Staphylococcus epidermidis	microbial killing, broth dilution	ATCC12228	–	MBC	7.8 µg/mL (≈ 14.9 µM)
O=C(Nc1ccc(Cl)c(Cl)c1)c1cc([N+](=O)[O-])c(F)cc1Cl	Leishmania mexicana	parasite growth	J774.A1	intracellular, amastigote	EC50	950 nM
O=C1NC(=S)S/C1=C\c1ccc(-c2ccc(N(c3ccccc3)c3ccccc3)cc2)cc1	Staphylococcus epidermidis	microbial growth, broth dilution	ATCC12228	–	MIC	125 µg/mL (≈ 269 µM)
CC1(C)CC[C@]2(NC(=O)N3CCCC3)CC[C@]3(C)C(=CC[C@@H]4[C@@]5(C)CC[C@H](O)[C@@](C)(CO)[C@@H]5CC[C@]43C)[C@@H]2C1	Leishmania mexicana	parasite growth, resazurin	–	50 µM, amastigote	inhibition	99%
CC1(C)CC[C@]2(C)CC[C@]3(C)[C@H]4CC=C5[C@@H](CC[C@H](O)C5(C)C)[C@]4(C)CC[C@@]3(C)[C@@H]2C1	–	tubulin polymerisation, inhibitor	–	10 µM	inhibition	17%
Cc1ccc(-c2nc3ccccc3s2)cc1NC(=O)c1cc([N+](=O)[O-])ccc1O	Leishmania mexicana	parasite growth	J774.A1	intracellular, amastigote	EC50	> 10000 nM
CO[C@H]1O[C@H]([C@@H]2OC[C@@]3(C)[C@@H]4CC[C@]5(C)[C@H](CC=C6[C@@H]7CC(C)(C)CC[C@]7(C(=O)O)CC[C@]65C)[C@@]4(C)CC[C@@H]3O2)[C@@H](O)[C@H](O)[C@H]1O	Leishmania mexicana	parasite growth, resazurin	–	50 µM, amastigote	inhibition	96.6%
O=C(/C=C/c1ccc(O)c(O)c1)O[C@@H]1C[C@](O)(C(=O)O)C[C@@H](O)[C@H]1O	–	tubulin polymerisation, inhibitor	–	10 µM	inhibition	30.9%
CC1(C)CC[C@]2(C(=O)O)CC[C@]3(C)C(=CC[C@@H]4[C@@]5(C)CC[C@@H]6OCOC[C@@]6(C)[C@@H]5CC[C@]43C)[C@@H]2C1	Leishmania mexicana	parasite growth, resazurin	–	50 µM, amastigote	inhibition	97.5%
O=C(O)CN1C(=O)/C(=C/c2ccc(-c3ccc(N(c4ccccc4)c4ccccc4)cc3)c3ccccc23)NC1=S	Staphylococcus epidermidis	microbial killing, broth dilution	ATCC12228	–	MBC	> 1000 µg/mL
O=Cc1ccc(CO)o1	–	tubulin polymerisation, inhibitor	–	10 µM	inhibition	13.4%
O=C(Nc1cnc(Cl)c(Cl)c1)c1cc([N+](=O)[O-])c(F)cc1F	Leishmania mexicana	parasite growth	J774.A1	intracellular, amastigote	EC50	220 nM
CC(=O)OC1c2c(ccc3ccc(=O)oc23)OC(C)(C)C1OC(=O)C(C)(O)C(C)O (stereo not drawn)	–	tubulin polymerisation, inhibitor	–	10 µM	inhibition	33.8%
O=C1NC(=S)N/C1=C\c1c2ccccc2c(-c2ccc(N(c3ccccc3)c3ccccc3)cc2)c2ccccc12	Staphylococcus epidermidis	microbial killing, broth dilution	ATCC12228	–	MBC	> 1000 µg/mL
COc1c2ccoc2cc2oc(=O)ccc12	–	tubulin polymerisation, inhibitor	–	10 µM	inhibition	22.5%
CC1(C)CC[C@]2(C(=O)OCc3ccccc3[N+](=O)[O-])CC[C@]3(C)C(=CC[C@@H]4[C@@]5(C)CC[C@H](O)[C@@](C)(CO)[C@@H]5CC[C@]43C)[C@@H]2C1	Leishmania mexicana	parasite growth, resazurin	–	50 µM, amastigote	inhibition	100%
O=C(O)CN1C(=O)/C(=C/c2ccc(-c3ccc(N(c4ccccc4)c4ccccc4)cc3)c3ccccc23)SC1=S	Staphylococcus epidermidis	microbial growth, broth dilution	ATCC12228	–	MIC	500 µg/mL (≈ 873 µM)
